Tests used:
[1] = target: T1, 2-Hydroxyacid oxidase 1 (Mus musculus) (UniProt Q9WU19); assay: Inhibition of glycolate oxidase in C57BL/6 Agxt1-/- mouse hepatocytes using glycolate as substrate assessed as relative oxalate level at 10 uM after 24 hrs; type: cell-based
T1 sequence (whole entry): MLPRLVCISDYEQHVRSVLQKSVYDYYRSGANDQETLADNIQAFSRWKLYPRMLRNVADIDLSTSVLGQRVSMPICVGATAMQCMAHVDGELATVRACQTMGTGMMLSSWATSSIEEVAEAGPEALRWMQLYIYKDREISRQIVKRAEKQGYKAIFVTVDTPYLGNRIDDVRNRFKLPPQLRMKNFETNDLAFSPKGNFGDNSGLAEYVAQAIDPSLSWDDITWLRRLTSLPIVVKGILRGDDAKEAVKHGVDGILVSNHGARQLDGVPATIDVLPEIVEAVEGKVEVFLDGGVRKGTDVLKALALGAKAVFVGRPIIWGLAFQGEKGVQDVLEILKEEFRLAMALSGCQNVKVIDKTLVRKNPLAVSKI
How it was run: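 Primary Agxt1-/- mouse hepatocytes in 6-well plates, serum-free Williams E with 5 mM glycolate, treated with 10 µM compound. Excreted oxalate measured 24 h later by oxalate oxidase–HRP colorimetric kit (595 nm) and expressed relative to untreated control. Mean ± SD, n = 3, one-way ANOVA.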

[2] = target: T1, 2-Hydroxyacid oxidase 1 (Mus musculus); assay: Inhibition of mouse recombinant glycolate oxidase expressed in Escherichia coli at 25 uM using glycolate as substrate after 1 min by sulfonated DCIP dye-based assay relative to control
2-Hydroxyacid oxidase 1 = target: T2, 2-Hydroxyacid oxidase 1 (Mus musculus, UniProt Q9WU19); assay: Inhibition of mouse recombinant glycolate oxidase expressed in Escherichia coli using glycolate as substrate by sulfonated DCIP dye-based assay
T2 sequence (Q9WU19 whole entry): T1 sequence (whole entry)
How it was run: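 Purified recombinant mGO (10 µL at 0.1 µg/µL) with saturating glycolate (22.2 mM) in 50 mM potassium phosphate pH 7. Compound at 0.2 µM–0.2 mM; H2O2 detected by HRP-coupled sulfonated DCIP/4-aminoantipyrine dye at 515 nm. IC50 from nonlinear dose-response fitting.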

For COc1cc(-c2ccc(C=O)o2)ccc1C(=O)O, the fold change (FC) [1] was 0.82 and the inhibition [2] was 0%.

In the case of O=C(O)c1cc(-c2ccsc2)ccc1O, the fold change (FC) [1] is reported as 0.94 and the inhibition [2] is reported as 25.2%.

O=C(O)c1cc(Sc2nnnn2-c2ccccc2)c2ccccc2c1O was tested, and the fold change (FC) [1] was 0.99, the IC50 (2-Hydroxyacid oxidase 1) was 11.1 µM and the inhibition [2] was 75.3%.

For O=C(O)c1cc(-c2cccs2)ccc1O, the fold change (FC) [1] was 0.82, the IC50 (2-Hydroxyacid oxidase 1) was 39.5 µM and the inhibition [2] was 30%.

O=Cc1ccc(-c2ccc(O)cc2)o1 showed a fold change (FC) [1] of 0.32 and an inhibition [2] of 24.2%.

O=C(O)c1cnc2cc(Cl)ccc2c1O was tested, and the inhibition [2] was 24.8%.

For O=C(O)c1cc(Oc2ccc([N+](=O)[O-])cc2)c2ccccc2c1O, the fold change (FC) [1] was 0.77, the IC50 (2-Hydroxyacid oxidase 1) was 2.9 µM and the inhibition [2] was 96.3%.

O=C(O)c1ccc(-c2ccc(OCc3ccccc3)cc2)cc1O was tested, and the fold change (FC) [1] was 1.11, the IC50 (2-Hydroxyacid oxidase 1) was 10.4 µM and the inhibition [2] was 83.4%.

O=C(O)c1ccc(-c2ccc(CO)o2)cc1O was tested, and the fold change (FC) [1] was 0.88, the IC50 (2-Hydroxyacid oxidase 1) was 7.9 µM and the inhibition [2] was 85.7%.

For O=C(O)c1cc(-c2ccccc2COc2cc(F)cc(F)c2)ccc1O, the fold change (FC) [1] was 0.92, the IC50 (2-Hydroxyacid oxidase 1) was 5.8 µM and the inhibition [2] was 84.5%.

For O=Cc1ccc(-c2cccc(C(=O)O)c2)o1, the fold change (FC) [1] was 0.86 and the inhibition [2] was 22.7%.

Nc1ccc(C(=O)O)c(O)c1 gave an inhibition [2] of 14.9%.

With Cc1ccc(/N=N/c2cc(C(=O)O)cc3ccccc23)c(S(=O)(=O)O)c1 the inhibition [2] was 1.5%.

In the case of O=C(O)c1ccc(-c2ccoc2)cc1O, the fold change (FC) [1] is reported as 1.02 and the inhibition [2] is reported as 22.8%.

O=C(O)c1ccc(-c2ccco2)cc1O showed a fold change (FC) [1] of 0.87, an IC50 (2-Hydroxyacid oxidase 1) of 39.3 µM and an inhibition [2] of 35.8%.

O=Cc1ccc(-c2ccc3cc(O)c(C(=O)O)cc3c2)o1 gave an inhibition [2] of 26.2%.

COc1ccc(COc2ccc(-c3ccc(C(=O)O)c(O)c3)cc2)cc1 showed a fold change (FC) [1] of 0.9, an IC50 (2-Hydroxyacid oxidase 1) of 13.8 µM and an inhibition [2] of 65%.

Compound N[C@@H](CCC(=O)Nc1ccc(O)c(C(=O)O)c1)C(=O)O has an inhibition [2] of 7.8%.

O=C(O)c1cc2ccccc2c(/N=N/c2cc(C(F)(F)F)ccc2Cl)c1O showed a fold change (FC) [1] of 0.91 and an inhibition [2] of 47.4%.

For O=C(O)c1ccc(-c2ccc(C(=O)O)c(O)c2)o1, the inhibition [2] was 0%.

COc1ccc(COc2ccc(-c3ccc(O)c(C(=O)O)c3)cc2)cc1 gave a fold change (FC) [1] of 1.07, an IC50 (2-Hydroxyacid oxidase 1) of 9.5 µM and an inhibition [2] of 83.8%.

O=C(O)c1ccccc1O gave an inhibition [2] of 18.5%.

For Nc1ccc(O)c(C(=O)O)c1 [MESALAMINE], the fold change (FC) [1] was 0.88, the IC50 (2-Hydroxyacid oxidase 1) was 7.8 µM and the inhibition [2] was 71.9%.

Work on O=C(O)c1cccc(F)c1O yielded an inhibition [2] of 13.5%.

O=Cc1ccc(-c2ccc(C(=O)O)c(O)c2)s1 showed a fold change (FC) [1] of 1 and an inhibition [2] of 28.7%.

For O=C(O)c1ccc(-c2ccsc2)cc1O, the fold change (FC) [1] was 0.99, the IC50 (2-Hydroxyacid oxidase 1) was 21.6 µM and the inhibition [2] was 41.4%.

With O=C(O)c1cc(-c2ccoc2)ccc1O the fold change (FC) [1] was 0.89 and the inhibition [2] was 26.6%.

Compound Cn1nccc1-c1ccc(C(=O)O)c(O)c1 has a fold change (FC) [1] of 0.93 and an inhibition [2] of 16.2%.

O=C(O)c1ccc(-c2ccc(O)cc2)cc1O showed a fold change (FC) [1] of 0.82, an IC50 (2-Hydroxyacid oxidase 1) of 13.5 µM and an inhibition [2] of 61.3%.

For O=C(O)c1ccc(Cl)cc1O, the inhibition [2] was 20.8%.

For O=C(O)c1ccc(-c2ccncc2)cc1O, the fold change (FC) [1] was 0.88 and the inhibition [2] was 22.7%.

COC(=O)c1ccc(-c2ccc(C=O)o2)cc1OC gave a fold change (FC) [1] of 0.9 and an inhibition [2] of 17.5%.

O=C(O)c1cc([N+](=O)[O-])c(-c2ccco2)cc1O was tested, and the fold change (FC) [1] was 0.86 and the inhibition [2] was 5.9%.

Work on Cc1ccc(-c2ccc(C(=O)O)c(O)c2)s1 yielded a fold change (FC) [1] of 0.95 and an inhibition [2] of 28.7%.

CC(=O)c1ccc(-c2ccc(C(=O)O)c(O)c2)s1 was tested, and the fold change (FC) [1] was 0.89 and the inhibition [2] was 28.1%.

Work on O=Cc1ccc(-c2ccc(C(=O)O)c(CO)c2)o1 yielded a fold change (FC) [1] of 0.98 and an inhibition [2] of 0%.

O=C(O)c1cc2ccccc2c(/N=N/c2c(O)cc(S(=O)(=O)O)c3ccccc23)c1O showed a fold change (FC) [1] of 1.11 and an inhibition [2] of 75.1%.

Work on CC(=O)c1ccc(O)c(C(=O)O)c1 yielded an inhibition [2] of 22.1%.

Reference: ChEMBL document CHEMBL4229456, “Salicylic Acid Derivatives Inhibit Oxalate Production in Mouse Hepatocytes with Primary Hyperoxaluria Type 1” (J Med Chem, 2018)
